Several values for one entry are separate records, joined by “and”; a condition that tells them apart may be missing. Identical values can stand only once.
Experiments:
[1] = tested on: Rattus norvegicus; assay: Antiinflammatory activity dosed orally against D-adjuvant arthritis in uninjected rat paw at 50 mg/kg; type: functional; details: route oral
[2] = tested on: Rattus norvegicus; assay: Antiinflammatory activity against carrageenan induced rat paw edema (CPE), dosed orally; type: functional
In short: (§1)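 Male Sprague–Dawley rats (150 ± 10 g), five per group. Compound or vehicle given orally in 0.5% methylcellulose 1 h before subplantar injection of 0.1 mL 1% carrageenan in saline into the right hind paw. Paw volume measured by mercury displacement before dosing and 3 h after carrageenan; the difference is the edema volume. ANOVA with Dunnett's t test.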

[3] = tested on: Rattus norvegicus; assay: Antiinflammatory activity against D-adjuvant arthritis in injected rat paw at the dose of 50 mg/kg by oral administration; type: functional
[4] = tested on: Mus musculus; assay: Percent suppression of plaque forming cells in spleen cell suspension at a dose of 200 mg/kg, po. in AKR mice, p<0.05; type: functional
[5] = tested on: Rattus norvegicus; assay: Antiinflammatory activity against D-adjuvant arthritis in uninjected rat paw at the dose of 50 mg/kg by oral administration; type: functional
In short: (§2)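 Rat developing adjuvant arthritis screen with oral dosing on a prophylactic protocol. Percent change in body weight versus untreated animals was recorded as a preliminary toxicity sign. Significance was assessed against controls by two-tailed Student's t test, p < 0.05.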

[6] = tested on: Mus musculus; assay: Percent suppression of plaque forming cells in spleen cell suspension at a dose of 100 mg/kg, po. in AKR mice, p<0.05; type: functional
[7] = tested on: Mus musculus; assay: Percent suppression of plaque forming cells in spleen cell suspension at a dose of 50 mg/kg, po. in AKR mice, p<0.05; type: functional
[8] = species on record: Rattus norvegicus; assay: Antiinflammatory activity in D-adjuvant induced arthritis in rat measured by the change in body weight; type: functional; set-up: concentration or dose not given beside the values
[9] = tested on: Rattus norvegicus; assay: Antiinflammatory activity dosed orally against carrageenan induced rat paw edema(CPE).value in the parentheses is the dose(mg/kg).; type: functional; in short: as §1
[10] = tested on: Rattus norvegicus; assay: Antiinflammatory activity against D-adjuvant arthritis in uninjected rat paw at the dose of 10 mg/kg by oral administration; type: functional
[11] = tested on: Rattus norvegicus; assay: Antiinflammatory activity against D-adjuvant arthritis in injected rat paw at the dose of 10 mg/kg by oral administration; type: functional
[12] = tested on: Rattus norvegicus; assay: Antiinflammatory activity against D-adjuvant arthritis in uninjected rat paw at the dose of 5 mg/kg by oral administration; type: functional
[13] = tested on: Rattus norvegicus; assay: Antiinflammatory activity against D-adjuvant arthritis in injected rat paw at the dose of 5 mg/kg by oral administration; type: functional
[14] = tested on: Rattus norvegicus; assay: Antiinflammatory activity dosed orally against carrageenan induced rat paw edema(CPE); type: functional; in short: as §1
[15] = tested on: Rattus norvegicus; assay: Antiinflammatory activity dosed orally against D-adjuvant arthritis in rat measured by the change in the weight of the body; type: functional
[16] = tested on: Rattus norvegicus; assay: Antiinflammatory activity against D-adjuvant arthritis in injected rat paw at the dose of 2.5 mg/kg by oral administration; type: functional
In short: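 Rats dosed orally in a developing adjuvant arthritis screen; swelling of the adjuvant-injected paw scored against untreated arthritic controls. Significance by two-tailed Student's t test, p < 0.05. Percent change in body weight versus untreated animals recorded as a preliminary toxicity indication.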

[17] = tested on: Rattus norvegicus; assay: Antiinflammatory activity against D-adjuvant arthritis in injected rat paw at the dose of 1.0 mg/kg by oral administration; type: functional; in short: as §2
[18] = tested on: Rattus norvegicus; assay: Antiinflammatory activity against D-adjuvant arthritis in uninjected rat paw at the dose of 1.0 mg/kg by oral administration; details: read-out: Inhibition
[19] = tested on: Rattus norvegicus; assay: Antiinflammatory activity dosed orally against D-adjuvant arthritis in rat.; type: functional
[20] = tested on: Mus musculus; assay: Percent suppression of plaque forming cells in spleen cell suspension at a dose of 125 mg/kg, po. in AKR mice; type: functional
[21] = tested on: Rattus norvegicus; assay: Antiinflammatory activity dosed orally against D-adjuvant arthritis in injected rat paw at 100 mg/Kg; type: functional; details: po
[22] = tested on: Rattus norvegicus; assay: Antiinflammatory activity dosed orally against D-adjuvant arthritis in injected rat paw at 50 mgKg; type: functional
[23] = tested on: Rattus norvegicus; assay: Antiinflammatory activity dosed orally against D-adjuvant arthritis in uninjected rat paw at 100 mg/Kg; type: functional; details: po

SMILES: CCN(CC)CC(=O)Nc1nc2cc3nc(NC(=O)CN(CC)CC)sc3cc2s1
- inhibition in vivo at 50 mg/kg [1]: 98%
- Inhibition [2]: 9%
- inhibition in vivo at 50 mg/kg [3]: 76%
- Activity [4]: 83%
- inhibition in vivo at 50 mg/kg [5]: 98%
- Activity [6]: 82%
- Activity [7]: 67%

SMILES: CC1CCC(NCC(=O)Nc2nc3cc4nc(NC(=O)CNC5CCC(C)CC5)sc4cc3s2)CC1 (centres undefined)
- inhibition in vivo at 50 mg/kg [3]: 21%
- Activity [8]: -4%
- inhibition in vivo at 50 mg/kg [5]: 54%
- Inhibition [9]: 3%

SMILES: Nc1nc2cc3sc(N)nc3cc2s1
- Inhibition [2]: 4%
- inhibition in vivo at 10 mg/kg [10]: 100%
- Activity [8]: -30%
- inhibition in vivo at 10 mg/kg [11]: 88%

SMILES: CCN(CC)CC(=O)Nc1nc2cc3sc(NC(=O)CN(CC)CC)nc3cc2s1.Cl.Cl
- Inhibition [2]: 9%
- Activity [8]: -33%
- inhibition in vivo at 5 mg/kg [12]: 0%
- inhibition in vivo at 5 mg/kg [13]: 11%

SMILES: CCN(CC)C(C)C(=O)Nc1nc2cc3nc(NC(=O)C(C)N(CC)CC)sc3cc2s1.Cl.Cl (centres undefined)
- inhibition in vivo at 50 mg/kg [3]: 0%
- Inhibition [14]: 0%
- inhibition in vivo at 50 mg/kg [5]: 0%
- Activity [15]: -19%

SMILES: COc1ccc2c(c1)c(CC(=O)O)c(C)n2C(=O)c1ccc(Cl)cc1 [INDOMETHACIN]
- inhibition in vivo at 2.5 mg/kg [16]: 71%
- inhibition in vivo at 1 mg/kg [17]: 61%
- Inhibition [14]: 63% and 34%
- inhibition in vivo at 1 mg/kg [18]: 69%
- Body weight change [19]: 18% and 28%

SMILES: CCN(CC)CCOc1ccc2c(c1)C(=O)c1cc(OCCN(CC)CC)ccc1-2 [TILORONE]
- Activity [20]: 28%
- Inhibition [2]: 0%
- inhibition in vivo at 100 mg/kg [21]: 59%
- Activity [8]: 10%
- Inhibition [22]: 53%
- inhibition in vivo at 100 mg/kg [23]: 45%

Source: ChEMBL document CHEMBL1125290, “Bis basic substituted diaminobenzobisthiazoles as potential antiarthritic agents” (1992)
